In ChEMBL document CHEMBL1123579, “Synthesis and evaluation of mono-, di-, and trifluoroethenyl-GABA derivatives as GABA-T inhibitors” (J Med Chem, 1987):

Columns and labels:
[1] = test system: Mus musculus; test: Brain GABA level was measured in mice 6 hour after intraperitoneal administration at a dose of 1.9 mM/ kg.; assay type: functional
In short: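 Male Swiss Albino mice (20–25 g), housed five per cage with free food and water on a 12-h light cycle, received drug ip as aqueous solution and were decapitated 6 h later. Half-brain homogenized in 10 mL 0.2 N HClO4, and supernatant GABA measured on an automatic amino acid analyzer. Mean ± SEM of five animals; control n = 15 pooled across days; Student's t test.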

[2] = Dissociation constant pKa was reported.; assay type: physicochemical
[3] = test system: Mus musculus; test: In vivo brain GABA-T activity was measured in mice 6 hour after intraperitoneal administration at a dose of 1.9 mM / kg.; assay type: functional
In short: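 Male Swiss Albino mice (20–25 g) received drug ip as aqueous solution and were decapitated 6 h later. Half-brain was frozen, then homogenized in 9 volumes of 10 mM KH2PO4 pH 6.8 with 0.1 mM pyridoxal phosphate, 1 mM EDTA, 0.1 mM glutathione, 0.13% Triton X-100 and 20% glycerol for GABA-T activity. Mean ± SEM, n = 5; control n = 15; Student's t test.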

[4] = test system: Mus musculus; test: Brain GABA level was measured in mice 6 hour after intraperitoneal administration at a dose of 3.8 mM/ kg.; assay type: functional
In short: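 Male Swiss Albino mice (20–25 g), housed five per cage under a 12-h light-dark cycle, were given drug ip as an aqueous solution. They were decapitated 6 h later and brains split sagittally and frozen. Half-brain was homogenized in 10 mL 0.2 N HClO4, and supernatant GABA was measured by automatic amino acid analyzer. Values are mean ± SEM of five animals (controls: 15, different days); Student's t test.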

[5] = test system: Mus musculus; test: In vivo brain GABA-T activity was measured in mice 6 hour after intraperitoneal administration at a dose of 3.8 mM / kg.; assay type: functional
In short: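 Male Swiss Albino mice (20–25 g) got an ip aqueous dose and were decapitated 6 h later. Brains were split sagittally and frozen. Half-brain was homogenized in 9 volumes of 10 mM KH2PO4 pH 6.8 with 0.1 mM pyridoxal phosphate, 1 mM EDTA, 0.1 mM glutathione, 0.13% Triton X-100 and 20% glycerol for GABA-T activity. Values are mean ± SEM, n = 5 (controls 15); Student's t test.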

Structure (SMILES) | pKa [2] | Activity [1] | Activity [3] | Activity [4] | Activity [5]
NC(C=C(F)F)CCC(=O)O (stereo unspecified) | 9.32 | 2.8 µM/g | 42.4 mM/h | – | –
C#CC(N)CCC(=O)O (stereo unspecified) | 8.2 | – | – | – | –
C=CC(N)CCC(=O)O (stereo unspecified) [VIGABATRIN] | 9.5 | 9.1 µM/g | 29.3 mM/h | – | –
NC(CCC(=O)O)C(F)=C(F)F (stereo unspecified) | 7.87 | – | – | 2.7 µM/g | 69.4 mM/h

More lines, main results first:

pKa [2] | Structure (SMILES) | Activity [1] | Activity [3] | Activity [4] | Activity [5]
8.32 | C=C(F)C(N)CCC(=O)O (stereo unspecified) | 3.6 µM/g | 59.7 mM/h | – | –
9.35 | NC(/C=C\F)CCC(=O)O (stereo unspecified) | 9.8 µM/g | 38.3 mM/h | – | –
